Measurements gathered from unrelated publications.
Target: Serine/threonine-protein kinase TAO1 (TAOK1, Homo sapiens, UniProt Q7L7X3)
Sequence (Q7L7X3 1-1001, as in one of the studies): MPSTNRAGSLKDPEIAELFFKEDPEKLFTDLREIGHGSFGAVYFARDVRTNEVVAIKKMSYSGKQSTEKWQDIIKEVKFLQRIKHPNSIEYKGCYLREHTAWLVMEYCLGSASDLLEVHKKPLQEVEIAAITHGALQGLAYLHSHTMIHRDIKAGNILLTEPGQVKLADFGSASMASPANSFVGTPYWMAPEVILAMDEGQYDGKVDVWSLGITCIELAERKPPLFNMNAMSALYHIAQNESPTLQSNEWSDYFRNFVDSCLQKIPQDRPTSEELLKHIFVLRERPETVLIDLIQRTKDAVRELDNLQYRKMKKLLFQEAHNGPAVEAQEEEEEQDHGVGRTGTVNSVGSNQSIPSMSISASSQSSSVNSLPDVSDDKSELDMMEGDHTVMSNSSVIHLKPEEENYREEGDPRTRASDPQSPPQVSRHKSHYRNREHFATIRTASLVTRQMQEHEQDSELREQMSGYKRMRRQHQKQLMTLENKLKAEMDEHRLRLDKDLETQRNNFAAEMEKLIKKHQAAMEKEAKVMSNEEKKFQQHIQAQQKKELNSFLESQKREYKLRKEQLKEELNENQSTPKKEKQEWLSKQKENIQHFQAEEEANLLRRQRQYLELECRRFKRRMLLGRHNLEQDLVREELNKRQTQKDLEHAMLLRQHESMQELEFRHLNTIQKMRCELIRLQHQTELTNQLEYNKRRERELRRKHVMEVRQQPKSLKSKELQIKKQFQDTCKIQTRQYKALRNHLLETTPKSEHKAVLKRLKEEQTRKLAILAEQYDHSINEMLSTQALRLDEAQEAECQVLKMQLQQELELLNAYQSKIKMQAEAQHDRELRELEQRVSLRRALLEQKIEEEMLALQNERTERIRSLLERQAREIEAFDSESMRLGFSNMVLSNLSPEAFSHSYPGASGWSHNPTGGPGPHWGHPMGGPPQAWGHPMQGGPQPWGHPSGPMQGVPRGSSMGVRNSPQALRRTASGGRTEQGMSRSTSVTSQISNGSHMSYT

Cc1ccc(NC(=O)c2ccc(C)c(C(F)(F)F)c2)cc1C#Cc1nn(C2CCC(O)CC2)c2ncnc(N)c12 (centres unmarked)
remaining signal (cell-free assay; 10 µM): 18%

FC(F)(F)Oc1cccc(-c2cnc3ccc(-c4ccncc4)nn23)c1
activity vs control (enzyme activity, inhibitor, radiometric; 1 µM): 83%

Cc1ccc(C(=O)Nc2ccc(CN3CCN(C)CC3)c(C(F)(F)F)c2)cc1C#Cc1cnc2cccnn12
remaining activity (enzyme activity, inhibitor; 23.5 nM): 67%

Cc1c(C(=O)O)cc(-c2ccc(C3CCNCC3)cc2)c2ccc(-c3ccc(C(F)(F)F)cc3)cc12
remaining binding (binding, competition with immobilised ligand; 1 µM): 100%

Nc1ncnc2occ(-c3ccc(NC(=O)Nc4cc(C(F)(F)F)ccc4F)cc3)c12
remaining signal (cell-free assay, inhibitor; 20 µM): 0.3%

COc1cc(Nc2cnc(C#N)c(O[C@H](C)CN(C)C)n2)ncc1-c1cnn(C)c1
remaining activity (enzyme activity, inhibitor, radiometric; 1 µM): 87%

COc1cc(/C=C/C(=O)CC(=O)/C=C/c2ccc(O)c(OC)c2)ccc1O
activity vs control (enzyme activity, inhibitor; 1 µM): 84%

Cc1cc(NC(=O)c2cccc3cc(-c4cccc5[nH]nc(N)c45)ccc23)ccc1F
activity vs control (enzyme activity, inhibitor; 0.1 µM): 103%

O=C1Nc2ccc(Cl)cc2C1=Cc1cc(Cl)c(O)c(Cl)c1
remaining signal (cell-free assay; 0.5 µM): 71.6%

Cc1sc(C(=O)NC2COC2)cc1-n1cc(NC(=O)Nc2c(F)cccc2Cl)cn1
remaining activity (enzyme activity, inhibitor; 10 µM): 108%

O=C(Nc1cccnn1)N1CC(C/C=C/c2cncc(Oc3ccc(C(F)(F)F)cn3)n2)C1
remaining binding (cell-free assay, competition with immobilised ligand; 1 µM): 91%

Clc1ccc(Nc2nnc(Cc3ccncc3)c3ccccc23)cc1
remaining signal (cell-free assay; 0.5 µM): 98.7%

CN(C)C(=O)Cn1cc(-c2nc(C3(c4ccc(-c5cnc(N)nc5)cc4)CC3)no2)cn1
remaining binding (cell-free assay, competition with immobilised ligand; 1 µM): 86%

Oc1cccc(-c2nc(N3CCOCC3)c3oc4ncccc4c3n2)c1
remaining activity (enzyme activity, inhibitor; 10 µM): 84%

O=C(N1CCS(=O)(=O)CC1)N1C[C@H](c2ccc(OC(F)(F)F)cc2)C[C@H](c2nc(C3CC3)no2)C1
remaining binding (cell-free assay, competition with immobilised ligand; 1 µM): 100%

N#CCCc1ccc2c(c1)-c1[nH]c3ccc([N+](=O)[O-])cc3c1CC(=O)N2
remaining signal (cell-free assay; 0.5 µM): 73.1%

CNC(=O)Nc1ccc2c(c1)CC[C@@]21OC(=O)N(CC(=O)N(Cc2ccc(F)cc2)[C@@H](C)C(F)(F)F)C1=O
remaining binding (cell-free assay, competition with immobilised ligand; 1 µM): 94%

FC(F)c1nc2ccccc2n1-c1nc(N2CCOCC2)nc(N2CCOCC2)n1
remaining activity (enzyme activity, inhibitor; 10 µM): 93%

CS(=O)(=O)c1cc(C2(NC(=O)c3cncc4c3cnn4-c3ccc(F)cc3)CC2)ccn1
remaining binding (cell-free assay, competition with immobilised ligand; 1 µM): 94%

Nc1nc(Nc2ccc(S(N)(=O)=O)cc2)sc1C(=O)c1ccccc1[N+](=O)[O-]
inhibition (enzyme activity, inhibitor; 0.1 µM): 60 to 66%
